Reference: the RNAGym collection of RNA variant scans (doi:10.1126/science.aae0568)
Variants at the floor of the assay were thinned out.

B1: tRNA (parent)
chain: GUUCCGUUGGCGUAAUGGUAACGCGUCUCCCUCCUAAGGAGAAGACUGCGGGUUCGAGUCCCGUACGGAACG

Variants of: B1
Experiment: yeast fitness relative to wild type (ratio to wild type); higher = fitter; tRNA-Arg(CCU), competitive growth, 37 C, YPD
Method in brief: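 For this measurement, the tRNA-Arg(CCU) gene was varied by chemical synthesis at a 3% per-site mutation rate across 69 sites, and each variant was placed at the native genomic locus in Saccharomyces cerevisiae. The pooled strains went through a 24-hour competition in YPD at 37°C in six parallel replicates, with amplicons from start and end populations read by 100-nucleotide paired-end sequencing. Darwinian fitness relative to wild type followed from the change in each genotype's frequency. Genotypes needed ≥ 100 starting reads, and estimates < 0.5 were set to 0.5.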

First: GUUCCGUUGGCGUAAUGGUCCCGCGUCUCGCUCCUAAGCAGGAGACUGCGGGUUCGAGUCCCGUACGGAACG
Second: GUUCCGUUGGCGUAAUGGUCCCGCGUCUCCCUCCUAAGGAGAAGACUGCGGGUUCGAGUCCGGUACGGAACG
The yeast fitness of the first is higher: 0.631 for the first, ≤ 0.5 for the second.

First: GUUCCGUUGGCGUAAUGGUCCCGCGUCUCCCUCCUAAGAAGAAGACUGCGGGAUCGAGUCCCGUACGGAACG
Second: GUUCCGUUGGCGUAAUGGUCGCGCGUCUCCCUCCUAAGGAGAAGUCUGCGGGUUCGAGUCCCGUACGGAACG
The yeast fitness of the first is lower: ≤ 0.5 for the first, 0.91 for the second.

Going from GUUCCGUUGGCGUAAUGGUCGCGCGUCUCCCUCCUAAGGAGAAGACUGCGGGUUCGAGUCCCGUACGGACCG to GUUCCGUUGGCGUAAUGGUCGCGUGUCUCCCUCCUAAGGAGAAGACUGCGGGUUCGAGUCCCGUACGGAACG, the yeast fitness falls from 0.803 to 0.647.

GUUCCGUUGGCGUAAUGGUCGCGUGCCUCCCUCCUAAGGAGAAGACUGCGGGUUCGAGUCCCGUACGGAACG and GUUCCGUUGGCGUAAUGGUCGCGCGUCUCCCUCCUAAGGAGAAGAUUGCGGGUUCGAGUGCCGUACGGAACG cannot be ordered by yeast fitness: ≤ 0.5 for the first, ≤ 0.5 for the second.

First: GUUCCGUUGGCGUAAUGGUCGCGCGUCUCCCUCCUAAGGAGAAGACUGCGGGUUCGAGUCCCGUAUGGAACG
Second: GUUCCGUUGGCGUAAUGGUCGCACGUCUCCCUCCUAAGGAGAAGACUGCGGGUUCGAGUCCCGUAAGGAACG
The yeast fitness of the first is higher: 0.737 for the first, ≤ 0.5 for the second.

Compared with GUUCCGUUGGCGUAAUGGUCGCGCGUCUCCCUCCUAAGGAGAAGACUGCGGGUUCCAGUCCCGUAUGGAACG, GUUCCGUUGGCGUAAUGGUCGCGCGUCUCCCUCCUAAGGAGAAGACUGCGGGUUCGACUCCCGUACGGAACG is higher in yeast fitness: ≤ 0.5 for the first, 0.698 for the second.

Compared with GUUCCGUUGGCGUAAUGGUCGCGCGUCUCCCUCCUAAGGAGAAGACUGCGGGUUCGAGUCCCGGACGGAACG, GUUCCGUUGGCGUAAUGGUCUCGCGUGUCCCUCCUAAGGAGUAGACUGCGGGUUCGAGUCCCGUACGGAACG is lower in yeast fitness: 0.558 for the first, ≤ 0.5 for the second.

First: GUUCCGUUGGCGUAAUGGUCUCGCGUGUCCCUCCUAAGGAGUAGACUGCGGGUUCGAGUCCCGUACGGAGCG
Second: GUUCCGUUGGCGUAAUGGUCUCGCGUGUCCCUCCGAAGGAGAAGACUGCGGGUUCGAGUCCCGUACGGAACG
The yeast fitness of the first is lower: ≤ 0.5 for the first, 0.521 for the second.

GUUCCGUUGGCGUAAUGGUCUCGCGUGUCCCUCCGAAGGAGAAGAAUGCGGGUUCGAGUCCCGUACGGACCG and GUUCCGUUGGCGUAAUGGUCUCGCGUCUCCCUGCUAAGGAGAAGACUGCGGGUUCGCGUCCCGUACGGAACG cannot be ordered by yeast fitness: ≤ 0.5 for the first, ≤ 0.5 for the second.

GUUCCGUUGGCGUAAUGGUCUCGCGUCUCCCUCCUAAGGAAAAGACUGCGGGUUCGAGUCCCGUACGGAACG and GUUCCGUUGGCGUAAUGGUCACGCGUCUCCCUCCUCAGGAGAAGACUGCGGGUUCGAGUCCCGUACGGAACG cannot be ordered by yeast fitness: ≤ 0.5 for the first, ≤ 0.5 for the second.

Going from GUUCCGUUGGCGUAAUGGUCACGCGUCUCCCUCCUCAGGAGAAGCCUGCGGGUUCGAGUCCCGUACGGAACG to GUUCCGUUGGCGUAAUGGUCACGCGUCUCCCUCCUGAGGAGAAGUCUGCGGGUUCGAGUCCCGUGCGGAACG, the yeast fitness rises from 0.592 to 0.614.

Going from GUUCCGUUGGCGUAAUGGUCACGCGUCUCCCUCCUGAGGAGAAGACUGCGGGUUUGAGUCCCGUACGGAACG to GUUCCGUUGGCGUAAUGGUCACGCGUCUCCCUCCUGAGGAGAAGACCGCGGGUUCGAGUCCCGUACGGAACG, the yeast fitness rises from 0.556 to 0.658.

First: GUUCCGUUGGCGUAAUGGUCACGCGUCUCCCUCCUUAGGAGAAGACUGCGGGUUCGAGUCCCGUACGGAACG
Second: GUUCCGUUGGCGUAAUGGUCACGCGUCUCCCUCCUUAGGAGAAGCCUGGGGGUUCGAGUCCCGUACGGAACG
The yeast fitness of the first is higher: 0.635 for the first, ≤ 0.5 for the second.

GUUCCGUUGGCGUAAUGGUCACGCGUCUCCCUCCUUAGGAGAAGUCUGCGGGAUCGAGUCCCGUACGGAACG and GUUCCGUUGGCGUAAUGGUCACGCGUCUCCCUCCUUAGGAGAAGACUGCGGGUUCGAGUCCCGUUCGGAACG cannot be ordered by yeast fitness: ≤ 0.5 for the first, ≤ 0.5 for the second.

Compared with GUUCCGUUGGCGUAAUGGUCACGCGUCUCCCUCCUACGGAGAGGACUGCGGGUUCGAGUCCCGUACGGAACG, GUUCCGUUGGCGUAAUGGUCACGCGUCUCCCUCCUACGGAGAGGACUGCGGGUUCGAGUCUCGUACGGAACG is lower in yeast fitness: 0.57 for the first, ≤ 0.5 for the second.

GUUCCGUUGGCGUAAUGGUCACGCGUCUCCCUCCUACGGAGAGGACUGCGGGUACGAGUCCCGUACGGAACG and GUUCCGUUGGCGUAAUGGUCACGCGUCUCCCUCCUACGGAGAAGACUGGGGGUUCGAGUCCCGUACGGAACG cannot be ordered by yeast fitness: ≤ 0.5 for the first, ≤ 0.5 for the second.

GUUCCGUUGGCGUAAUGGUCACGCGUCUCCCUCCUACGGAGAAGACUGCGGGUUCGAGUCCCAUACGGAACG and GUUCCGUUGGCGUAAUGGUCACGCGUCUCCCUCCUACGGAGAAGACUGCGGGCUCGAGUCCCCUACGGAACG cannot be ordered by yeast fitness: ≤ 0.5 for the first, ≤ 0.5 for the second.

First: GUUCCGUUGGCGUAAUGGUCACGCGUCUCCCUCCUAGGGAGAAGACUGCGGGUUCGAGUCCCGUACGGAACG
Second: GUUCCGUUGGCGUAAUGGUCACGCGUCUCCCUCCUAGGGAGAAGACUGGGGGAUCGAGUUCCGUACGGAACG
The yeast fitness of the first is higher: 0.704 for the first, 0.527 for the second.

With GUUCCGUUGGCGUAAUGGUCACGCGUCUCCCUCCUAGGGAGAAGACUGCGGGUUCCAGUCCCGUAUGGAACG the yeast fitness was ≤ 0.5.
